# Test results taken from ChEMBL document CHEMBL4402612, “Heterodimeric Analogues of the Potent Y1R Antagonist 1229U91, Lacking One of the Pharmacophoric C-Terminal Structures, Retain Potent Y1R Affinity and Show Improved Selectivity over Y4R” (J Med Chem, 2020).
# Positions of bridges follow the written chain, without caps; N, C: chain ends. Non-standard residues stand in square brackets, D forms with d. Residues, ends and D or L forms follow the SMILES beside them. Chains are numbered I, II in the order given. Dap = NC[C@H](N)C(=O)O
# What was measured:
# [1] = target: T1, Neuropeptide Y receptor type 4 (Homo sapiens, UniProt P50391); assay: Agonist activity at Y4R in human HEK293T cells assessed as increase in beta-arrestin recruitment incubated for 60 mins by Hoechst 33342 dye based fluorescence analysis
# T1 sequence (P50391 whole entry): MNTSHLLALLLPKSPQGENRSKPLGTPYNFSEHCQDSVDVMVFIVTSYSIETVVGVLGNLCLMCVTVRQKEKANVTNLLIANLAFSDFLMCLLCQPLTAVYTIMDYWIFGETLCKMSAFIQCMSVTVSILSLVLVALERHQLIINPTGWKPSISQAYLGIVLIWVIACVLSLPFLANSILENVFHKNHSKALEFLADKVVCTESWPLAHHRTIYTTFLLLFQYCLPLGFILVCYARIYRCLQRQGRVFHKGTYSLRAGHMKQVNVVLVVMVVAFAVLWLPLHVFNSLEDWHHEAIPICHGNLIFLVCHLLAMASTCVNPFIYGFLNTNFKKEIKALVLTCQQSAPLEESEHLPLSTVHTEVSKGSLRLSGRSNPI
# [2] = species on record: Homo sapiens; assay: Selectivity index, ratio of Ki of GFP-tagged Y4R in human HEK293T cells to Ki GFP-tagged Y1R in human HEK293T cells; format: cell-based
# Summary of the method: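 Ratio of mean Ki values, Y4/Y1, from whole-cell competition binding in tetracycline-induced 293TR Y1-GFP or Y4-GFP cells. Tracer was 100 nM (sCy5)-[Lys²Arg⁴]-BVD15, added after 5 min competitor preincubation, then 30 min at 37 °C, with imaging read-out.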
# [3] = target: T1, Neuropeptide Y receptor type 4; assay: Agonist activity at Y4R in human HEK293T cells assessed as increase in beta-arrestin recruitment incubated for 60 mins by Hoechst 33342 dye based fluorescence analysis relative to pancreatic polypeptide
# [4] = target: T1, Neuropeptide Y receptor type 4; assay: Displacement of (sCy5)-[Lys2 Arg4]-BVD15 from GFP-tagged Y4R in human HEK293T cells assessed as inhibitory constant incubated for 5 mins followed by (sCy5)-[Lys2 Arg4]-BVD15 addition and measured after 30 mins by fluorescence based assay; format: cell-based
# Summary of the method: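 Competitors (10^-10–10^-6 M) added in HBSS/0.1% BSA with H33342 for 5 min, then 100 nM final (sCy5)-[Lys²Arg⁴]-BVD15 for 30 min at 37 °C. Washed and imaged confocally; granule counts per cell. Non-specific binding with 100 nM PP.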
# [5] = target: T2, Neuropeptide Y receptor type 1 (Homo sapiens, UniProt P25929); assay: Displacement of (sCy5)-[Lys2 Arg4]-BVD15 from GFP-tagged Y1R in human HEK293T cells assessed as inhibitory constant incubated for 5 mins followed by (sCy5)-[Lys2 Arg4]-BVD15 addition and measured after 30 mins by fluorescence based assay; format: cell-based
# T2 sequence (P25929 whole entry): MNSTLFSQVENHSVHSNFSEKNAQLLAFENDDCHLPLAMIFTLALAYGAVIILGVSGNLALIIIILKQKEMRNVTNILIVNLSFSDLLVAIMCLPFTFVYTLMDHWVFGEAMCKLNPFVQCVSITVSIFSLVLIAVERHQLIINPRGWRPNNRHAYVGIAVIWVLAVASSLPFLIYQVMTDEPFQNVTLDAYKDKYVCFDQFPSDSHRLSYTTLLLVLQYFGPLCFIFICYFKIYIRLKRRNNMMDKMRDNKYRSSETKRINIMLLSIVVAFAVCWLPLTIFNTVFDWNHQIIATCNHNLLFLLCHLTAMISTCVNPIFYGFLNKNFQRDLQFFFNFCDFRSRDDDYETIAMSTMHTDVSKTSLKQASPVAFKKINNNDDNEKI
# [6] = target: T3, Neuropeptide Y receptor type 1 (Homo sapiens) (UniProt P25929); assay: Potency index, ratio of Ki of compound to Ki of 1229U91 for displacement of (sCy5)-[Lys2 Arg4]-BVD15 from GFP-tagged Y1R in human HEK293T cells assessed as inhibitory constant incubated for 5 mins followed by (sCy5)-[Lys2 Arg4]-BVD15 addition and measured after 30 mins by fluorescence based assay
# T3 sequence (whole entry): T2 sequence (P25929 whole entry)
smiles,measurement,setting,value
"CC[C@H](C)[C@H](N)C(=O)N[C@H]1CCC(=O)NC[C@@H](C(=O)N[C@@H](Cc2ccc(O)cc2)C(=O)N[C@@H](CCCNC(=N)N)C(=O)N[C@@H](CC(C)C)C(=O)N[C@@H](CCCNC(=N)N)C(=O)N[C@@H](Cc2ccc(O)cc2)C(N)=O)NC(=O)[C@@H]2CCCN2C(=O)[C@@H](NC(=O)[C@@H](N)[C@@H](C)CC)CCC(=O)NC[C@@H](C(=O)N[C@@H](Cc2ccc(O)cc2)C(=O)N[C@@H](C)C(=O)N[C@@H](CC(C)C)C(=O)N[C@@H](CCCNC(=N)N)C(=O)N[C@@H](Cc2ccc(O)cc2)C(N)=O)NC(=O)[C@@H]2CCCN2C1=O (I: H-IEP[Dap]YALRY-NH2 / II: H-IEP[Dap]YRLRY-NH2; amide I:2-II:4, I:4-II:2)",EC50,[1],7.59 nM
same,Ratio Ki,[2],419
same,Rmax,[3],49.1%
same,Ki,[4],245 nM
same,Ki,[5],0.575 nM
same,Ki ratio,[6],2
